PostGolgi ctrl – growth of the yeast control strain, post-Golgi counter-screen; efflux-deficient yeast background strain, growth absorbance A615, 16 h; inhibition, % at 10 µM; 98,000 tested, 5% active; AID 738
PostGolgi yeast – growth inhibition of a yeast mutant, post-Golgi transport screen; inhibition, % at 10 µM; post-Golgi transport phenotypic cell assay; 98,000 tested, 0.9% active;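 further: yeast cells grown in 1536-well plates; yeast grown about 18 h at 30C before absorbance read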
BB579 growth dn – reduces growth of yeast BB579 in restrictive medium; S. cerevisiae BB579 growth, OD615, 48 h; inhibition, % at 10 µM; 140,000 tested, 0.51% active; AID 804;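 active means inhibition above a set limit, 3 SD over the mean compound inhibition, cut at about 44% in these data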
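test system = yeast BB579 (DeaD) | buffer or medium = restrictive CSMM-D medium | doses = single compound dose of 10 µM, 0.25% DMSO final | times = 4 h preincubation and 48 h exposure at 30 °C | technique = culture absorbance at 615 nm | benchmarks = amphotericin B 10 µg/mL, positive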
Yeast lifespan up – yeast lifespan extension; S. cerevisiae growth with nicotinamide, OD615; deaD strain in restrictive glucose medium; inhibition of the nicotinamide effect, % at 10 µM; 130,000 tested, 0.68% active;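 active means inhibition above a set limit, placed 3 SD over the median of all compounds, cut at about 26% in these data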;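 further: 0% = nicotinamide-treated wells and 100% = cells grown without nicotinamide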
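Assay system: engineered S. cerevisiae DeaD replicative-lifespan strain, galactose-grown log-phase cells; medium: restrictive CSMM-D dextrose medium; also added: nicotinamide, 1.5 mM, co-present with compound; schedule: 48 h compound exposure at 30 °C, humidified; detection: absorbance at 615 nm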
* marks the source's active call; other numbers are inactive results; . = not tested or not shown. The sample as a whole holds a higher share of hits than the screen did. Unless noted, no stated cut-off is given here; in the data, active means inhibition above about 30%; inactive means the rest.

SMILES	PostGolgi ctrl	PostGolgi yeast	BB579 growth dn	Yeast lifespan up
c1ccc2[nH]c(SCCN3CCOCC3)nc2c1	3.7	1.0	-19.6	-4.9
O=S(=O)(/N=C(\Sc1ccc(Cl)cc1)c1ccccc1)c1ccccc1	0.6	-8.5	88.2*	-21.4
CC(=O)NC(NC(=S)Nc1ccc(N=Nc2ccccc2)cc1)C(Cl)(Cl)Cl (configuration not stated)	3.0	-3.6	-52.2	-15.6
CCOc1ccc(-c2nc(N)ncc2-c2ccccc2)c(O)c1	49.8*	-2.8	-50.2	-3.5
CCOC(=O)C(C(=O)OCC)c1cc(Br)c2noc3c2c1C(=O)c1ccccc1-3	3.5	-3.0	-24.8	46.2*
CC1=C/C(=N\OS(=O)(=O)c2ccccc2)C(C(C)C)=CC1=O	.	.	100.0*	-11.8
O=C(ONC1=NCCCCC1)c1ccc(Cl)cc1	5.1	-9.3	97.9*	-20.2
COCCOc1cc(Nc2nnc(C(F)(F)F)s2)c(Cl)cc1Cl	32.3*	20.7	-30.0	-8.6
COCCNC(=O)COc1cccc(Oc2ccccc2)c1	30.9*	11.8	-39.8	-28.9
O=C(N/N=C/c1ccc2c(c1)OCO2)c1cc(-c2ccccc2)nc2ccccc12	.	.	-27.6	-3.3
O=C(c1ccc(C#CC2(O)CCCCC2)cc1)N1CCN(C(c2ccccc2)c2ccccc2)CC1	4.7	11.7	-26.4	-4.2
CC(C)CCC1CC(CSC(=N)N)OC1=O (configuration not stated)	-0.3	14.2	-12.7	-1.6
CSc1ccccc1NC(=O)Cn1c(-c2cscn2)nc2ccccc21	0.3	-1.5	-82.4	-9.8
Cc1cc(/C=N\NC(=O)COc2cccc3cccnc23)c(C)n1-c1ccccc1	.	.	-37.8	-3.3
Cc1nonc1OC(C)CNc1ccc([N+](=O)[O-])cc1 (configuration not stated)	35.1*	-1.1	-24.1	-22.7
CCOc1ccc(Cl)cc1CSc1n[nH]c(CC)n1	34.5*	-8.7	15.8	-14.0
Cn1cccc1CNC(=O)Nc1ccc(Cl)cc1	37.9*	14.1	-50.2	-33.9
CCCCCn1c(N2CCN(c3cccc(Cl)c3)CC2)nc2c1c(=O)[nH]c(=O)n2C	19.7	27.5	-42.3	-8.0
CC(C)c1ccc(/C=N/NC(=O)c2nnn(-c3nonc3N)c2CSC2=NCCS2)cc1	.	.	7.6	-2.2
CCc1nc(SCC(=O)Nc2ccc3c(c2)OCCO3)c2oc3ccccc3c2n1	-10.4	-5.3	-20.8	-7.5
Cc1cccc(-c2noc(CCCC(=O)Nc3cccnc3)n2)c1	5.8	-4.5	-44.7	-23.8
COc1cccc(-c2cc(C(=O)N3CCc4ccccc4C3)no2)c1	20.9	1.3	-7.3	-6.1
O=C(Nc1cccc2cccnc12)c1cccc2ccccc12	36.5*	-3.8	-41.1	-4.4
O=C(O)c1ccccc1C(=O)NNc1ccc(Cl)cc1	1.2	7.2	92.9*	-23.8
COc1cccc2c1OC[C@@H](CO)[C@H]2N(C)C(=O)Nc1ccccc1	24.8	3.3	-3.4	-6.9
SMILES	PostGolgi ctrl	PostGolgi yeast	BB579 growth dn	Yeast lifespan up
Cc1ccc[n+](CC(=O)c2cc3ccccc3oc2=O)c1	-2.6	5.0	-25.8	36.3*
CNc1oc(-c2ccc(Cl)cc2)nc1P(=O)(c1ccccc1)c1ccccc1	32.1*	6.6	-17.4	3.4
COC(=O)c1sccc1-c1ccc(C(=O)Nc2cccc(Cl)c2)o1	45.7*	-1.9	-44.4	-10.2
Cc1cc(C)c(N=Cc2c(O)n(-c3nccs3)c(=O)c3ccccc23)c(C)c1	.	.	-33.2	18.6
Cc1nc(NC(C)c2ccccc2)c2oc3ccccc3c2n1 (configuration not stated)	74.3*	8.9	-55.0	-10.7
CCOc1ccc(C(=O)Nc2cc(S(=O)(=O)Nc3ccccc3Cl)ccc2N2CCOCC2)cc1	.	.	-22.4	-0.7
CCS(=O)(=O)c1ccc(-c2csc(-c3ccccc3)n2)c(Cl)c1Cl	8.6	-5.4	-46.0	-19.3
CC1CCCN(C(=O)C2CCN(S(=O)(=O)c3cccc4cccnc34)CC2)C1 (configuration not stated)	7.7	10.2	20.0	-6.0
Cc1c(C(=O)O)cccc1-c1ccc(/C=N/Nc2ccc(Br)cc2)o1	.	.	44.4*	-5.9
CCc1cc2c(=O)[nH]c(N3CCCC3)nc2s1	.	.	-30.8	0.7
CC1=C(C#N)C(c2ccccc2)C2=C(N1)c1ccccc1C2=O (configuration not stated)	.	.	-25.1	-4.5
O=C(CSc1ncc(-c2ccc(F)cc2)n1Cc1ccco1)Nc1ccc2c(c1)OCO2	30.9*	18.6	-61.3	13.4
COc1ccccc1N1C(=O)c2cccc3c(C(=O)O)ccc(c23)C1=O	-2.0	-9.4	14.9	-9.2
O=C(COC(=O)c1cccc(Cl)c1)Nc1cc(Cl)ccc1Oc1ccccc1	.	.	-49.9	12.7
C/C(=N\O)c1ccc2c3ccccc3n(C)c2c1	30.8*	-4.3	-27.8	-27.9
c1ccc2c(c1)[nH]c1c(N3CCOCC3)ncnc12	6.8	9.7	-29.6	-8.3
CCCCCn1c(CN2CCN(c3cc(Cl)ccc3C)CC2)nc2c1c(=O)[nH]c(=O)n2C	55.8*	-1.6	3.8	-5.0
COc1cccc(-n2nnnc2S(C)(=O)=O)c1	30.3*	17.4	73.9*	17.5
O=C(/C=C/c1ccccc1Cl)Nc1ccc(-c2nnc3n2CCCCC3)cc1	.	.	-27.8	-4.1
COc1ccc(CCn2nnnc2C(CC(C)C)N2CCN(c3ncccn3)CC2)cc1OC (configuration not stated)	-2.7	-10.2	-17.4	-24.8
COc1ccc(/C=C/C(=O)CC(O)(c2ccccc2)C(F)(F)F)cc1 (configuration not stated)	.	.	-21.4	.
CCC(CC)C(=O)OCC(=O)NC12CC3CC(CC(C3)C1)C2	3.6	11.2	-18.7	2.6
O=C(NC(=S)Nc1nc2c(s1)CSc1ccccc1-2)c1ccccc1	7.8	-6.6	-55.0	65.9*
C=CCNC(=O)c1onc(CSc2ccc(F)cc2)c1C(=O)NCCOC	45.5*	-0.5	-42.7	-11.5
COC(=O)Nc1ccc(S(=O)(=O)Nc2ccc(C)cc2)cc1	37.0*	39.3*	-69.0	-7.6
SMILES	PostGolgi ctrl	PostGolgi yeast	BB579 growth dn	Yeast lifespan up
Cc1ccc(-n2c(SCC(N)=O)nnc2-c2ccc(S(=O)(=O)N3CCCCC3)cc2)c(C)c1	10.2	4.4	-83.2	-2.8
OC(CNCCc1ccc(C(F)(F)F)cc1)COc1ccc2ccccc2c1 (configuration not stated)	.	.	62.6*	-10.0
CCOC(=O)c1sc(N/N=C/c2cccc(C)c2)nc1C	38.5*	2.4	-30.6	-12.6
COC(=O)c1cn[nH]c1NC(=S)Nc1ccc(Cl)c(Cl)c1	41.7*	-2.6	-21.9	-5.7
CC(C)(C)NC(=O)c1cnn(-c2ccccc2)c1NC(=O)c1ccccc1	5.9	-1.7	-71.3	-11.4
COc1ccc(CC(=O)Nc2ccccc2C(=O)N2CCOCC2)cc1OC	.	.	-3.7	0.6
CCOC(=O)CSc1nnc(CNc2ccccc2Cl)n1-c1ccccc1	11.3	6.3	-2.5	-2.3

From PubChem BioAssay
